# Source: article PMC4814158 (MedChemComm, 2015)
# Tests used:
# Format in all cases: in vitro ADME
# [1] = tested on: Phase II conjugative enzymes; test: Phase II conjugation reactions; details: rat enzymes (printed: rat microsomes)
# In short: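 Three rat liver S9 incubations in pH 7.4 phosphate at 37 °C, each with test compound 100 μM and MgCl2 1 mM. Glucuronidation used 2 mg/mL S9 activated with alamethicin on ice 15 min, plus UDPGA 5 mM. Sulfation used 2 mg/mL S9 plus PAPS 0.2 mM. Glutathione conjugation used 10 mg/mL S9 plus glutathione 0.2 mM. Parent loss by LC-MS/MS over 120 min.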
# [2] = tested on: glutathione-S-transferases (GSTs); test: Glutathione conjugation in rat liver S9; details: rat enzymes
# In short: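 Rat liver S9 (10 mg/mL) in 0.1 M potassium phosphate, pH 7.4, with test compound 100 μM and MgCl2 1 mM (final), preincubated 5 min at 37 °C. Reaction started with glutathione 0.2 mM final. Controls: acetaminophen as positive, no-glutathione as negative. Samples taken over 0–120 min, quenched in cold methanol with internal standard. Parent measured by HILIC LC-MS/MS; % intact at 120 min vs time zero, mean ± %CV.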
# [3] = tested on: sulfotransferases (SULTs); test: Sulfoconjugation in rat liver S9 with PAPS; details: rat liver S9, 2 h
# In short: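 Sulfotransferase reaction in rat liver S9 (2 mg/mL), 0.1 M potassium phosphate pH 7.4, with 1 mM MgCl2 and test compound at 100 μM final. After 5 min preincubation at 37 °C, PAPS was added to 0.2 mM. Controls: 7-hydroxycoumarin as positive, PAPS-free as negative. Aliquots to 120 min stopped with ice-cold methanol plus internal standard. LC-MS/MS of parent; percent intact relative to time zero.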
# [4] = tested on: uridine glucuronosyl transferases (UGTs); test: Glucuronide conjugation in rat liver S9 with UDPGA; details: rat liver S9 + UDP glucuronic acid, 2 h
# [5] = tested on: uridine glucuronosyl transferases (UGTs); test: Glucuronide conjugation in human liver S9 with UDPGA; details: human liver S9 + UDP glucuronic acid, 2 h
Structure (SMILES),stability towards Phase II conjugative enzymes (in words) [1],formation of glutathione conjugates (in words) [2],also measured
CN[C@@H]1[C@H](O)[C@H](NC)[C@H]2O[C@]3(O)[C@H](O[C@@H]2[C@H]1O)O[C@H](C)C[C@H]3NC(=O)Cc1ccc(F)cn1 [Compound 1445],complete stability,,
CN[C@@H]1[C@H](O)[C@H](NC)[C@H]2O[C@]3(O)[C@H](O[C@@H]2[C@H]1O)O[C@H](C)C[C@H]3NC(=O)Cc1cc(Cl)ccn1 [Compound 1544],,formed glutathione conjugates,
CN[C@@H]1[C@H](O)[C@H](NC)[C@H]2O[C@]3(O)[C@H](O[C@@H]2[C@H]1O)O[C@H](C)C[C@H]3NC(=O)Cc1ccc(Cl)cn1 [Compound 1599],complete stability,,
CN[C@@H]1[C@H](O)[C@H](NC)[C@H]2O[C@]3(O)[C@H](O[C@@H]2[C@H]1O)O[C@H](C)C[C@H]3NC(=O)Cc1cc(Cl)c(F)cn1 [Compound 1661],complete stability,,
CN[C@@H]1[C@H](O)[C@H](NC)[C@H]2O[C@]3(O)[C@H](O[C@@H]2[C@H]1O)O[C@H](C)C[C@H]3NC(=O)Cc1cc(Cl)c(C)cn1 [Compound 1666],,formed glutathione conjugates,sulfoconjugation (in words) [3]: no metabolism
CN[C@@H]1[C@H](O)[C@H](NC)[C@H]2O[C@]3(O)[C@H](O[C@@H]2[C@H]1O)O[C@H](C)C[C@H]3NC(=O)Cc1ccc(O)cn1 [Compound 1810],complete stability,,% parent compound remaining intact [4]: above 93%; % parent compound remaining intact [5]: above 93%
CN[C@@H]1[C@H](O)[C@H](NC)[C@H]2O[C@]3(O)[C@H](O[C@@H]2[C@H]1O)O[C@H](C)C[C@H]3NC(=O)Cc1cc(Cl)c(OC)cn1 [Compound 1878],,formed glutathione conjugates,
